{"source": "ChEMBL document CHEMBL1146024", "about": "“Synthesis and structure-activity relationships of truncated bisubstrate inhibitors of aminoglycoside 6'-N-acetyltransferases” (J Med Chem, 2006)", "test_system": "Enterococcus faecium", "experiment": "Inhibition of Enterococcus faecium C238 growth in presence of kanamycin A", "assay_type": "functional, organism-based", "how_it_was_run": "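Two-dimensional checkerboard MIC assay per NCCLS, in duplicate, in brain heart infusion medium. Test compound in 2-fold dilutions from 8 to 512 µg/mL against kanamycin A at 100-600 µg/mL. Grown at 37 °C for 16 h; growth read at OD625, averaged, normalized to sterility controls and expressed as percent of positive growth controls.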", "note": "The source made the active and inactive calls. No cut-off for these calls is given here."}
{"smiles": "CC(C)(COC(=O)CC(=O)O)[C@@H](O)C(=O)NCCC(=O)NCCSCC(=O)NC[C@H]1O[C@H](O[C@H]2[C@H](O)[C@@H](O)[C@H](N)C[C@@H]2N)[C@H](N)[C@@H](O)[C@@H]1O", "values": [{"measurement": "Activity", "value": "inactive"}]}
{"smiles": "CC(=O)CC(=O)OCC(C)(C)[C@@H](O)C(=O)NCCC(=O)NCCSCC(=O)NC[C@H]1O[C@H](O[C@H]2[C@H](O)[C@@H](O)[C@H](N)C[C@@H]2N)[C@H](N)[C@@H](O)[C@@H]1O", "values": [{"measurement": "Activity", "value": "Active"}]}
